Measured values: ChEMBL document CHEMBL2203081 (Bioorg Med Chem Lett, 2012)
The source made the active and inactive calls. No cut-off for these calls is given here.

Experiments:
[1] = target: Platelet-derived growth factor receptor beta (Homo sapiens) (UniProt P09619); assay: Inhibition of PDGFRB assessed as residual activity at 10 uM relative to control
[2] = target: Tyrosine-protein kinase Lyn (Homo sapiens) (UniProt P07948); assay: Inhibition of LYN assessed as residual activity at 10 uM relative to control
[3] = target: T1, NUAK family SNF1-like kinase 1 (Homo sapiens) (UniProt O60285); assay: Inhibition of NUAK1 assessed as residual activity at 1 uM
T1 sequence (whole entry): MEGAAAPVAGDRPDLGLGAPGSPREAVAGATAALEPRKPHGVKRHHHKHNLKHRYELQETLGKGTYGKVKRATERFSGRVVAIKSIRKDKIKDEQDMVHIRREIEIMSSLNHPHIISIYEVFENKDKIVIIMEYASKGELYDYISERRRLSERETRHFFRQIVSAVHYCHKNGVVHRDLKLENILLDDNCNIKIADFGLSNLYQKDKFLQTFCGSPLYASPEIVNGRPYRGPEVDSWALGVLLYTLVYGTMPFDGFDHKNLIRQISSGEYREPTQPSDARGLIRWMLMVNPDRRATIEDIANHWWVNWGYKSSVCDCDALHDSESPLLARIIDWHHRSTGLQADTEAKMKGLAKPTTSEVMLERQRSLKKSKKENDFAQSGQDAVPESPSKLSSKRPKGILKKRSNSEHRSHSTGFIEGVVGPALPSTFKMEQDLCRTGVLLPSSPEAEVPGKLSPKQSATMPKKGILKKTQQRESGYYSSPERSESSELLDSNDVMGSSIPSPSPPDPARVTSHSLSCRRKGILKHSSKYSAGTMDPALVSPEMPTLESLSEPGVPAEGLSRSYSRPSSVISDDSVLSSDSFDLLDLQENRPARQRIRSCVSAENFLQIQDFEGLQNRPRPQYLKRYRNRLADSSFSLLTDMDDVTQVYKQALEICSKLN

[4] = target: Calcium/calmodulin-dependent protein kinase kinase 2 (Homo sapiens) (UniProt Q96RR4); assay: Inhibition of CAMKKb assessed as residual activity at 1 uM
[5] = Inhibition of FLT3 ITD mutant assessed as residual activity at 10 uM relative to control
[6] = target: Protein kinase C iota type (Homo sapiens) (UniProt P41743); assay: Inhibition of PRKCI assessed as residual activity at 10 uM relative to control
[7] = target: Mitogen-activated protein kinase kinase kinase 9 (Homo sapiens) (UniProt P80192); assay: Inhibition of MLK1 assessed as residual activity at 1 uM
[8] = system: Mast/stem cell growth factor receptor Kit (Homo sapiens), P10721 [L576P]; assay: Inhibition of KIT L576P mutant assessed as residual activity at 10 uM relative to control
[9] = target: Serine/threonine-protein kinase WNK1 (Homo sapiens) (UniProt Q9H4A3); assay: Inhibition of WNK1 assessed as residual activity at 10 uM relative to control
[10] = target: T2, Mitogen-activated protein kinase kinase kinase 7 (Homo sapiens) (UniProt O43318); assay: Inhibition of TAK1 assessed as residual activity at 10 uM
T2 sequence (whole entry): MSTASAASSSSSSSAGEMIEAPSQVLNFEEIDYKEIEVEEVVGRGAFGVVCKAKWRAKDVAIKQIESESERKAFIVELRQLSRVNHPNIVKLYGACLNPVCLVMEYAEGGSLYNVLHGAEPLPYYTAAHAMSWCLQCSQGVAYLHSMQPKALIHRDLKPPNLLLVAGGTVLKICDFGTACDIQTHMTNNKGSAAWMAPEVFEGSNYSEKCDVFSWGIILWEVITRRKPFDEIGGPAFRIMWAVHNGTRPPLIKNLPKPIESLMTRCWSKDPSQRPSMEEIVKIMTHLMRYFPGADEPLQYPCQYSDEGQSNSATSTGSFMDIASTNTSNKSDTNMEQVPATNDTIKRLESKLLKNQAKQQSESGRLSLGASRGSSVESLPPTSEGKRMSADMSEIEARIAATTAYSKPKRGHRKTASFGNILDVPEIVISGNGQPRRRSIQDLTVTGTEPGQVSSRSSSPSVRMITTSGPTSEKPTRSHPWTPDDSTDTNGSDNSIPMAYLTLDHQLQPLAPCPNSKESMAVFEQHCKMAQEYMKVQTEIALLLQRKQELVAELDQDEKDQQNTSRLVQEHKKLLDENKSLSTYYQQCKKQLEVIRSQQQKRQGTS

[11] = target: Homeodomain-interacting protein kinase 3 (Homo sapiens) (UniProt Q9H422); assay: Inhibition of HIPK3 assessed as residual activity at 10 uM relative to control
[12] = target: Calcium/calmodulin-dependent protein kinase type II subunit delta (Homo sapiens) (UniProt Q13557); assay: Inhibition of CAMK2D assessed as residual activity at 10 uM relative to control
[13] = target: Cyclin-dependent kinase 18 (Homo sapiens) (UniProt Q07002); assay: Inhibition of PCTK3 assessed as residual activity at 10 uM relative to control
[14] = target: T3, Serine/threonine-protein kinase STK11 (Homo sapiens) (UniProt Q15831); assay: Inhibition of LKB1 assessed as residual activity at 1 uM
T3 sequence (whole entry): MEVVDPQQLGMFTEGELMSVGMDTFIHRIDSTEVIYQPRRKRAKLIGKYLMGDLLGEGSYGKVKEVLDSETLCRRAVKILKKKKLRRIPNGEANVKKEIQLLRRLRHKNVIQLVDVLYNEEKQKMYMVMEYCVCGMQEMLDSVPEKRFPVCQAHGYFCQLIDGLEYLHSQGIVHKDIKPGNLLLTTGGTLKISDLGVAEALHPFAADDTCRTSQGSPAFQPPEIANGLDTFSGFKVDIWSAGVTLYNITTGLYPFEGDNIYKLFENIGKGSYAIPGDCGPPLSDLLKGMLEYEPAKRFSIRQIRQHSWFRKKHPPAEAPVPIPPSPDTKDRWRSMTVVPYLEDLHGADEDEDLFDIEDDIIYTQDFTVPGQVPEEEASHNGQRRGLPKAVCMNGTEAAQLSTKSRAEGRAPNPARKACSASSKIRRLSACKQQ

Mus musculus = assay: Inhibition of LRRK2 in mouse assessed as inhibition of Ser910 autophosphorylation in spleen at 100 mg/kg, ip by immunoblot method; format: functional, organism-based; design: dose 100 mg/kg
[15] = target: Casein kinase I isoform delta (Homo sapiens) (UniProt P48730); assay: Inhibition of CSNK1D assessed as residual activity at 10 uM relative to control
In short: (§1)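 Competition kinase-binding assay (KINOMEscan) across a non-redundant panel of 329 kinases beyond the radiometric panel; residual binding expressed relative to control.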

[16] = target: Casein kinase I isoform delta (Homo sapiens) (UniProt P48730); assay: Inhibition of CK1d assessed as residual activity at 1 uM
In short: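 Radioactivity-based enzymatic assay against a panel of 131 kinases (Dundee profiling). Activity remaining was measured with compound present at the stated concentration.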

[17] = system: Epidermal growth factor receptor (Homo sapiens), P00533 [T790M]; assay: Inhibition of EGFR T790M mutant assessed as residual activity at 10 uM relative to control; format: protein assay; in short: as §1

Sequence of Casein kinase I isoform delta (Homo sapiens) (P48730 whole entry, looked up, canonical isoform): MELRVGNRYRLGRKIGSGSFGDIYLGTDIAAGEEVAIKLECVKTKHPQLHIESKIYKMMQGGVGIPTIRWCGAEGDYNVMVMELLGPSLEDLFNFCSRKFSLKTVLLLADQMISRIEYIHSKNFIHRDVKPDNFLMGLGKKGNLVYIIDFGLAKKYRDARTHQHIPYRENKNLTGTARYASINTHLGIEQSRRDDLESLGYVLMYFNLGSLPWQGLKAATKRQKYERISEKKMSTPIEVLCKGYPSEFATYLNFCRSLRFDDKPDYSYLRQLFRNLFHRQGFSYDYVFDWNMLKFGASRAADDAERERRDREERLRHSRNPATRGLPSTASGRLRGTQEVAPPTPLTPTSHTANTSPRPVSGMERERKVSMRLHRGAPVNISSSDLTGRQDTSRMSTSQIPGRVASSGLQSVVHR
Sequence of Platelet-derived growth factor receptor beta (Homo sapiens) (P09619 whole entry): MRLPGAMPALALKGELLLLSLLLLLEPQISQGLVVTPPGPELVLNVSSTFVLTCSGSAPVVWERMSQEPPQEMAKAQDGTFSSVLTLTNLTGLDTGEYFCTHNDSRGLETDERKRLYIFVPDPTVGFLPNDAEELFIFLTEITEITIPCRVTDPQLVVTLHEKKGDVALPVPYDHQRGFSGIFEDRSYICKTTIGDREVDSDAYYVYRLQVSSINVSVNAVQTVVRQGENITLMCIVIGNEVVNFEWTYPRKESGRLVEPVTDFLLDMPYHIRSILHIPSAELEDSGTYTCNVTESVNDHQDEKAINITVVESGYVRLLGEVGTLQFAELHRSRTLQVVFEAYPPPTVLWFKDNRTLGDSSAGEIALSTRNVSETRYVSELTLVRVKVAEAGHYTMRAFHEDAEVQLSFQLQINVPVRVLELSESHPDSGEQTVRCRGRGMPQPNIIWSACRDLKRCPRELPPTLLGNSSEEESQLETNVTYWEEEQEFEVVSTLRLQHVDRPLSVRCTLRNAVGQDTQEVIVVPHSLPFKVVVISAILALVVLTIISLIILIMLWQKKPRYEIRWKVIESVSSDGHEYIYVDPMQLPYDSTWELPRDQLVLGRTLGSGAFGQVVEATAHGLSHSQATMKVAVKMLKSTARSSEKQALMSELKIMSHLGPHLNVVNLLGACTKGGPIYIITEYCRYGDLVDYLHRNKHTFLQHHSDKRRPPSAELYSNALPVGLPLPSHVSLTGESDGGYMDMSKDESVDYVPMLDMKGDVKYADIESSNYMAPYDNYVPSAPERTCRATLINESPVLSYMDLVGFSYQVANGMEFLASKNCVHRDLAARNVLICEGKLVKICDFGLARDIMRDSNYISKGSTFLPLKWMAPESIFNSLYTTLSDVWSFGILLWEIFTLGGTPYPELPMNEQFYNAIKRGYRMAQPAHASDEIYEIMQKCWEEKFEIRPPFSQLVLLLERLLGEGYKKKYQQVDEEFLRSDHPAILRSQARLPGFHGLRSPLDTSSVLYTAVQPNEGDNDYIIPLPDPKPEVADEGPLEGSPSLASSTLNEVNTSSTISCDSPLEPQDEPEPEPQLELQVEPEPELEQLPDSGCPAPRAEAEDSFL
Sequence of Calcium/calmodulin-dependent protein kinase kinase 2 (Homo sapiens) (Q96RR4 2-588 limits assumed): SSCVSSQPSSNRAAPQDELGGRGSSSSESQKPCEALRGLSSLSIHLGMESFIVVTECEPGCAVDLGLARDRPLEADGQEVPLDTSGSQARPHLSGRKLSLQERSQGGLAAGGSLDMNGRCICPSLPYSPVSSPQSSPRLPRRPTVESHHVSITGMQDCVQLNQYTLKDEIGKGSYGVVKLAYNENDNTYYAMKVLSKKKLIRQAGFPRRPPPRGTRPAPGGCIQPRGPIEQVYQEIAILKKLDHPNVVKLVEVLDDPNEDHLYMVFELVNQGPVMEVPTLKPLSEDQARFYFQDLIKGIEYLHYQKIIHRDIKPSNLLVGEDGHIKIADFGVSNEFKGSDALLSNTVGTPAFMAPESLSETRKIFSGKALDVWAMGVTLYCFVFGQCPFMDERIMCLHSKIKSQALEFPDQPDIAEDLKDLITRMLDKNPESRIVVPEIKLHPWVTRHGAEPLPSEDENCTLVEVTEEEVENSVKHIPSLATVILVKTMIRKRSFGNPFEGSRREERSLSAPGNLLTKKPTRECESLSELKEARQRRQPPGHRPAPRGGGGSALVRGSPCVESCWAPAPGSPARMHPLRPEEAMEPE
Sequence of Homeodomain-interacting protein kinase 3 (Homo sapiens) (Q9H422 whole entry, looked up): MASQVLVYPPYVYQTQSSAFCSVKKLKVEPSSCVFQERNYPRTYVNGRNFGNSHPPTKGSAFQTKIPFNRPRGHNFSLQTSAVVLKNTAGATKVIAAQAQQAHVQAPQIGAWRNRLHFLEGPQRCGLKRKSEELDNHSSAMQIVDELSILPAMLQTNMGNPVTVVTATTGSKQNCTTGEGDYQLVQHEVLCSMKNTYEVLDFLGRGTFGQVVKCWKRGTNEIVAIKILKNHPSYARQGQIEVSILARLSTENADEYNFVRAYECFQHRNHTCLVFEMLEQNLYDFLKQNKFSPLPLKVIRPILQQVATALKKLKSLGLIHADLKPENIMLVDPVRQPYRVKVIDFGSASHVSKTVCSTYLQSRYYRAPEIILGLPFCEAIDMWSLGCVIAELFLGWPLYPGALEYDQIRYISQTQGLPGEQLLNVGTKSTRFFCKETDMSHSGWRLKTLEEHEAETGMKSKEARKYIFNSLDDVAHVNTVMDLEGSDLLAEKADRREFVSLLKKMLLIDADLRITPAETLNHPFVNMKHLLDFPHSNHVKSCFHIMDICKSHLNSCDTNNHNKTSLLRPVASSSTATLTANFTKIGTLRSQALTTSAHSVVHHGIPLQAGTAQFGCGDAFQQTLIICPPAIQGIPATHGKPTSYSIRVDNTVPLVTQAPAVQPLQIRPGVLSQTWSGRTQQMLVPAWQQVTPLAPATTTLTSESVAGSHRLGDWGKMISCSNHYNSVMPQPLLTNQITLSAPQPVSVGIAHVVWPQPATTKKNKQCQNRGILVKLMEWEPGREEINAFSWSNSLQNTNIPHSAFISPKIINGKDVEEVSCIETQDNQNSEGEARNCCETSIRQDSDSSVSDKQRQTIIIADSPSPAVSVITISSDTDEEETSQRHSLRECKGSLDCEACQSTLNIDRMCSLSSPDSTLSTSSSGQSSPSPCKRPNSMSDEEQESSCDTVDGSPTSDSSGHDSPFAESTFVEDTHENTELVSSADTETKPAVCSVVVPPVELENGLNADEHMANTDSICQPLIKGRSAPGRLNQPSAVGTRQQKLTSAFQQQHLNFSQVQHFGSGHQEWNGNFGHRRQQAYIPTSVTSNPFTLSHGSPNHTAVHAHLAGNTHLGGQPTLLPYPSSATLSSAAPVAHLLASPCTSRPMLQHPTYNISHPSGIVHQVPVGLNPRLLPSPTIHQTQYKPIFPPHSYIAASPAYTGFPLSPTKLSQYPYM
Sequence of Mitogen-activated protein kinase kinase kinase 9 (Homo sapiens) (P80192 whole entry, looked up): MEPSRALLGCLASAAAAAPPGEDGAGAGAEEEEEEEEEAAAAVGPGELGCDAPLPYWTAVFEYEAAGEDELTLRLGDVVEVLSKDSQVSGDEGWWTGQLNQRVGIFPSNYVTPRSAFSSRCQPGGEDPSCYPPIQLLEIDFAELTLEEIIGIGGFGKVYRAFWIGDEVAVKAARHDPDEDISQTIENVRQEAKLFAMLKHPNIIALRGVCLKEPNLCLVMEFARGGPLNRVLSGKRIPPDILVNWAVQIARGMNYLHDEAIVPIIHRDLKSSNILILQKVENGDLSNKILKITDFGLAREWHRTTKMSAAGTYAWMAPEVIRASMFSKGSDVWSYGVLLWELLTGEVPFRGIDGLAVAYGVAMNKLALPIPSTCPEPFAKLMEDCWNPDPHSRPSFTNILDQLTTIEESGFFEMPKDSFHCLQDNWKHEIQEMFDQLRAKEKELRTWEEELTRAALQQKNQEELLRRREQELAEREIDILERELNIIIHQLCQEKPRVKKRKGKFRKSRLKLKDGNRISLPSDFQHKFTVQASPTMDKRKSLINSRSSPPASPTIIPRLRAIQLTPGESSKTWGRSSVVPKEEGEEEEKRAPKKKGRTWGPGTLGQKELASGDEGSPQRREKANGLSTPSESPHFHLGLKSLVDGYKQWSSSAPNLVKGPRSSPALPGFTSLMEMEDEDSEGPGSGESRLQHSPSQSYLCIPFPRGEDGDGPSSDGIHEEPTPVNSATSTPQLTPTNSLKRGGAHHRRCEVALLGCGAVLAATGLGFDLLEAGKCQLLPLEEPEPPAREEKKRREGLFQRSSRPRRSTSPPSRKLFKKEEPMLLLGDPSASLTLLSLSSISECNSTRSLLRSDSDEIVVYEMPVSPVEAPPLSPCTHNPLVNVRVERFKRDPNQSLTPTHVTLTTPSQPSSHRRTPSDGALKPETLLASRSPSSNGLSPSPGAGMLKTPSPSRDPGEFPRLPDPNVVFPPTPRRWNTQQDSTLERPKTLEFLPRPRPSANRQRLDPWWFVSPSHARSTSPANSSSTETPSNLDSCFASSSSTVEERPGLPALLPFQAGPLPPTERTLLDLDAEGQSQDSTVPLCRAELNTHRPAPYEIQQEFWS
Sequence of Cyclin-dependent kinase 18 (Homo sapiens) (Q07002 whole entry): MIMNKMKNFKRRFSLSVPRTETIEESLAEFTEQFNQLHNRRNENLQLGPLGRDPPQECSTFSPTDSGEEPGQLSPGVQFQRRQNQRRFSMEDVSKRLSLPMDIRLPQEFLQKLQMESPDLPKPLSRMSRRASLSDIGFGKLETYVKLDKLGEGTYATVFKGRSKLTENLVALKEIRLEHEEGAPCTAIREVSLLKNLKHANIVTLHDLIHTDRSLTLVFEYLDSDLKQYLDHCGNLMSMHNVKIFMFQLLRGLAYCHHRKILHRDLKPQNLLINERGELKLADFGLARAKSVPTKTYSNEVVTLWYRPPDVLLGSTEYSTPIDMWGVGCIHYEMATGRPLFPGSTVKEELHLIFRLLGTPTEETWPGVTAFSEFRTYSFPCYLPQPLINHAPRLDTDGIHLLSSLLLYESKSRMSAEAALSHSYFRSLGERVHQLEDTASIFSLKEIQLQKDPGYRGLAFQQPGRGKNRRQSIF

In the case of `O=C(Nc1cccnc1)c1cc(-c2ccnc(F)c2)ccc1OCc1ccccc1`, the Activity [1] is reported as 52%, the Activity [2] is reported as 73% and the Activity [3] is reported as 71%. The Activity [4] was 71%, the Activity [5] was 16% and the Activity [6] was 73%. For the same molecule, the Activity [7] was 69%, the Activity [8] was 52% and the Activity [9] was 61%. It also gave an Activity [10] of 101%, an Activity [11] of 58% and an Activity [12] of 64%. The Activity [13] was 58%, the Activity [14] was 97% and the inhibition (Mus musculus) was “Active”. It also gave an Activity [15] of 19%, an Activity [16] of 107% and an Activity [17] of 40%.
